Peptide text beside a SMILES is read from it.
How the values were obtained:
[1] = Selectivity for mu opioid receptor over delta opioid receptor in rat brain membranes; assay type: cell membranes
[2] = biological target: Delta-type opioid receptor (Rattus norvegicus, UniProt P33533); experiment: Displacement of [3H]naltrindole from delta opioid receptor in rat brain membranes; assay type: cell membranes
[3] = biological target: Delta-type opioid receptor (Homo sapiens, UniProt P41143); experiment: Antagonist activity at delta opioid receptor expressed in CHO cells assessed as release of intracellular calcium ions by aequorin luminescence-based calcium assay; assay type: functional, cell-based
Sequence of Delta-type opioid receptor (Homo sapiens, UniProt P41143) (P41143 whole entry): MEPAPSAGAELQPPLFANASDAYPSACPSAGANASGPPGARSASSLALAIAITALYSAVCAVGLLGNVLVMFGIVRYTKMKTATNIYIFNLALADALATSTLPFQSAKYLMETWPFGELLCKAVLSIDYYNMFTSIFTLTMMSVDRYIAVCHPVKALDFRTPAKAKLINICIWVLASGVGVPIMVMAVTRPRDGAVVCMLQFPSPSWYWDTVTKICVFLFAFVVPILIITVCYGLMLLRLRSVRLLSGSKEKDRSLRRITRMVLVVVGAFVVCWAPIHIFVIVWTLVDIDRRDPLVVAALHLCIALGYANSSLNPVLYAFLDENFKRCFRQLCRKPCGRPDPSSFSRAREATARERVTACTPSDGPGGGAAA

[4] = biological target: T1, Mu-type opioid receptor (Rattus norvegicus, UniProt P33535); experiment: Displacement of [3H]DAMGO from mu opioid receptor in rat brain membranes; assay type: cell membranes
T1 sequence (P33535 whole entry): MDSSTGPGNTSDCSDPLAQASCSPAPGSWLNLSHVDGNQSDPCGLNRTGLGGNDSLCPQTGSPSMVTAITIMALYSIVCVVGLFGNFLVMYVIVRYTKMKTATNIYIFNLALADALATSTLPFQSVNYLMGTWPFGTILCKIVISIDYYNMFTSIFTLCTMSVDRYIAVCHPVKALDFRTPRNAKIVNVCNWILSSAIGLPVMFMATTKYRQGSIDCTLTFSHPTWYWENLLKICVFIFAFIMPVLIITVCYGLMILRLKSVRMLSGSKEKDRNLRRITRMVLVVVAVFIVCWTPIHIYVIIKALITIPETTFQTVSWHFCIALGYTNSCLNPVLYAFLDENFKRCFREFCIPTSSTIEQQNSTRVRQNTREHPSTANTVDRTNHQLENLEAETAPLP

[5] = biological target: T1, Mu-type opioid receptor; experiment: Displacement of [3H]naloxone from mu opioid receptor in rat brain membranes; assay type: cell membranes
[6] = tested on: Mus musculus; experiment: Antinociceptive activity in mouse assessed as paw licking latency at 10 ug, icv in presence of endomorphin-2 by hot plate test; assay type: functional
In short: (§1)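 Mouse hot plate test with intracerebroventricular co-injection of endomorphin-2 (3 ug/animal) plus antagonist: naloxone at 5 ug/animal, or analog at 10 ug/animal. Rearing, paw-licking and jumping latencies were measured against saline controls and converted to %MPE = (t1 − t0)/(t2 − t0) × 100, with a 240 s cutoff.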

[7] = tested on: Mus musculus; experiment: Antinociceptive activity in mouse assessed as jumping latency at 10 ug, icv in presence of endomorphin-2 by hot plate test; assay type: functional; in short: as §1
[8] = tested on: Mus musculus; experiment: Antinociceptive activity in mouse assessed as rearing latency at 10 ug, icv in presence of endomorphin-2 by hot plate test; assay type: functional; in short: as §1
[9] = tested on: Mus musculus; experiment: Antinociceptive activity in mouse assessed as rearing latency at 10 ug, icv by hot plate test; assay type: functional
In short: (§2)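 Mice, single intracerebroventricular peptide injection; hot plate latencies recorded for rearing, paw licking and jumping. Control latencies (t0) taken after saline, test latencies (t1) after peptide. Expressed as %MPE = (t1 − t0)/(t2 − t0) × 100, with a cutoff time (t2) of 240 s.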

[10] = tested on: Mus musculus; experiment: Antinociceptive activity in mouse assessed as paw licking latency at 10 ug, icv by hot plate test; assay type: functional; in short: as §2
[11] = tested on: Mus musculus; experiment: Antinociceptive activity in mouse assessed as jumping latency at 10 ug, icv by hot plate test; assay type: functional; in short: as §2
[12] = tested on: Mus musculus; experiment: Antinociceptive activity in mouse assessed as rearing latency at 5 ug, icv in presence of endomorphin-2 by hot plate test; assay type: functional; in short: as §1
[13] = tested on: Mus musculus; experiment: Antinociceptive activity in mouse assessed as jumping latency at 5 ug, icv in presence of endomorphin-2 by hot plate test; assay type: functional; in short: as §1
[14] = tested on: Mus musculus; experiment: Antinociceptive activity in mouse assessed as paw licking latency at 5 ug, icv in presence of endomorphin-2 by hot plate test; assay type: functional; in short: as §1

Sequence of Delta-type opioid receptor (Rattus norvegicus, UniProt P33533) (P33533 whole entry): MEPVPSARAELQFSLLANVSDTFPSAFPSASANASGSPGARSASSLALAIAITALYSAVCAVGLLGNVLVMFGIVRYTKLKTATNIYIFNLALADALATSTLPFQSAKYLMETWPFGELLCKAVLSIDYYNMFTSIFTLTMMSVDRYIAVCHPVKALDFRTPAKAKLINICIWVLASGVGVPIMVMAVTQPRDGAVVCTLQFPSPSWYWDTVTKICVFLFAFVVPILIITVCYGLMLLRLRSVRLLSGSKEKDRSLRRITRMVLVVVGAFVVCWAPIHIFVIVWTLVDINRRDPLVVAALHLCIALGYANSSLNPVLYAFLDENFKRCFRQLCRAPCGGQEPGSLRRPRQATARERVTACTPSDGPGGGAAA

Compound	IC50 [1] [nM]	IC50 [2] [nM]	EC50 [3] [nM]	IC50 [4] [nM]	IC50 [5] [nM]	MPE [6] [%]	MPE [7] [%]	MPE [8] [%]	MPE [9] [%]	MPE [10] [%]	MPE [11] [%]	MPE [12] [%]	MPE [13] [%]	MPE [14] [%]
CN(CC(=O)N[C@@H](Cc1ccccc1)C(=O)N[C@H](Cc1ccc2ccccc2c1)C(N)=O)C(=O)[C@@H](N)Cc1ccc(O)cc1	> 6.41	> 10000	> 1000	1560	–	–	–	–	–	–	–	–	–	–
NC(=O)[C@@H](Cc1ccc2ccccc2c1)NC(=O)[C@H](Cc1ccccc1)NC(=O)[C@@H]1CCCN1C(=O)[C@@H](N)Cc1ccc(O)cc1 (HELM PEPTIDE1{Y.P.F.[O=C([C@@H](Cc1ccc2ccccc2c1)N[*:1])[*:2]].[am]}$$$$V2.0)	–	–	–	–	19.5	2.94	17.9	5.26	–	–	–	–	–	–
Cc1cc(O)cc(C)c1C[C@H](N)C(=O)N1CCC[C@H]1C(=O)N[C@@H](Cc1ccccc1)C(=O)N[C@H](Cc1ccc2ccccc2c1)C(N)=O (HELM PEPTIDE1{[Cc1cc(O)cc(C)c1C[C@H](N)C(=O)[*:2]].P.F.[O=C([C@@H](Cc1ccc2ccccc2c1)N[*:1])[*:2]].[am]}$$$$V2.0)	5.09	–	–	1.52	–	0.26	2.26	0.13	0.18	0.09	–	–	–	–
Cc1cc(O)cc(C)c1C[C@H](N)C(=O)N(C)CC(=O)N[C@@H](Cc1ccccc1)C(=O)N[C@H](Cc1ccc2ccccc2c1)C(N)=O (HELM PEPTIDE1{[Cc1cc(O)cc(C)c1C[C@H](N)C(=O)[*:2]].[Sar].F.[O=C([C@@H](Cc1ccc2ccccc2c1)N[*:1])[*:2]].[am]}$$$$V2.0)	> 10000	> 10000	> 1000	0.01	–	1.89	11.5	3.63	0.09	0.04	1.42	–	–	–
C=CCN1CC[C@]23c4c5ccc(O)c4O[C@H]2C(=O)CC[C@@]3(O)[C@H]1C5 [NALOXONE]	–	–	–	–	–	–	–	–	–	–	–	0.22	2.19	0.34
